{
  "source": "PubChem BioAssay AID493047",
  "about": "(Johns Hopkins Ion Channel Center, 2011)",
  "note": "Calls of active or inactive are those of the source.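 The calls were made as follows: active = a rise or drop in KCNQ3 potassium channel activity at some tested dose, with a dose-response curve obtained; inactive = no effect at any dose, or no curve.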",
  "data": [
    {"molecular_target": "Potassium voltage-gated channel subfamily KQT member 3 (Rattus norvegicus) (UniProt O88944)", "sequence (O88944 whole entry, looked up)": "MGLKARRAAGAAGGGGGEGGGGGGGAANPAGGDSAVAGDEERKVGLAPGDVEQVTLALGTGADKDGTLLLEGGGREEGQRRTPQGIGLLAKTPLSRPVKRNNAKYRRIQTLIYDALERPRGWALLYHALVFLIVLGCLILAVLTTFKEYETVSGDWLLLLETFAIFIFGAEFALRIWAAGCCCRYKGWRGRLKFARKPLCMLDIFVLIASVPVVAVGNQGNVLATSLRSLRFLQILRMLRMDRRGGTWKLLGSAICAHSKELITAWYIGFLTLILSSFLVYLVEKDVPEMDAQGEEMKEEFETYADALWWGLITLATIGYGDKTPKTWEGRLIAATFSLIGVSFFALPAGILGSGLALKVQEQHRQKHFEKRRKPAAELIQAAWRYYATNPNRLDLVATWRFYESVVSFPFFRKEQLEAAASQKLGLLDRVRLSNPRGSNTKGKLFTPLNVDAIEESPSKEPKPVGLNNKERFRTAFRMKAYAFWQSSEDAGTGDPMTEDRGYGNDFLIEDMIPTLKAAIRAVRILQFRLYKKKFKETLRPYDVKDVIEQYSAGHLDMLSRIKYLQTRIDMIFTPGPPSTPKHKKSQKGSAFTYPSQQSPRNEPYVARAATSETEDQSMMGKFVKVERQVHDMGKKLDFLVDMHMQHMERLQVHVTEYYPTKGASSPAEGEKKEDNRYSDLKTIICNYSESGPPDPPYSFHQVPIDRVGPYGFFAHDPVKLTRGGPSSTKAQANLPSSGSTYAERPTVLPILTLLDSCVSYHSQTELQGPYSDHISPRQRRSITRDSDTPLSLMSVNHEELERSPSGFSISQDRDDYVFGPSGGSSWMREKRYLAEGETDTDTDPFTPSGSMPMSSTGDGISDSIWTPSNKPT", "test": "rat KCNQ3 activity selectivity test – cell-based, thallium flux, CHO-K1 transient KCNQ3, selectivity assay for KCNQ2 activator project, dose response (AID 493047)", "details": "CHO-K1 transient KCNQ3, FluxOR thallium flux fluorescence; series mostly up to 30 µM", "how_it_was_run": "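Assay system – transiently transfected CHO-K1 cells · Reagent – potassium/thallium sulfate stimulus buffer · Schedule – FluxOR dye loading 90 min, compound exposure 20 min, both RT, dark · Signal – FluxOR thallium-flux fluorescence · Read-out – % change of flux ratio relative to vehicle · Control set – vehicle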", "values": [
      {"compound": "Cc1ccc(C)c(NC(=O)C2CC3CCC2C3)c1", "note": "(stereo not given)", "outcome": "inactive"},
      {"compound": "Cc1cc(C)c(NC(=O)C2CC3CCC2C3)c(C)c1", "note": "(stereo not given)", "outcome": "inactive"},
      {"compound": "CCCCC(=O)Nc1c(C)cc(C)cc1Cl", "outcome": "inactive"},
      {"compound": "Cc1cc(C)c(NC(=O)CC(C)(C)C)c(Cl)c1", "outcome": "inactive"},
      {"compound": "Cc1cccc(C)c1NC(=O)C1CC2CCC1C2", "note": "(stereo not given)", "outcome": "inactive"}
    ]}
  ]
}
